In ChEMBL document CHEMBL3792332, “Novel chromone and xanthone derivatives: Synthesis and ROS/RNS scavenging activities” (Eur J Med Chem, 2016):

Experiments:
Format in all cases: physicochemical
[1] = Antioxidant activity assessed as inhibition of NO-induced oxidation of non-fluorescent DAF-2 to the fluorescent triazolofluorescein after 30 mins by fluorimetric method; conditions: for inhibition (INH): 0.5 h
Procedure, shortened: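 •NO released from NOC-5; oxidation of DAF-2 to DAF-2T read fluorimetrically (ex 485/em 528 nm) after 30 min at 37 °C. Compounds in DMSO at final 0.25–8 μM. IC50 derived from % inhibition vs concentration curves, 5–7 concentrations in triplicate, at least four independent experiments.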

[2] = Antioxidant activity assessed as inhibition of superoxide induced reduction of NBT measured for 2 mins by UV-visible spectrophotometric method; conditions: for inhibition (INH): 2 min
Procedure, shortened: (§1)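 Superoxide produced by the NADH/PMS/O2 system at room temperature. NBT reduction followed at 560 nm over 2 min. Compounds in DMSO at final 25–200 μM. IC50 from % inhibition vs concentration curves, at least four independent experiments in triplicate. The single-concentration line is % inhibition at the top concentration.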

[3] = Antioxidant activity assessed as inhibition of peroxynitrite induced oxidation of the non-fluorescent dihydrorhodamine 123 to the fluorescent rhodamine-123 in presence of NaHCO3 after 2 mins by fluorimetric method
Procedure, shortened: (§2)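 Peroxynitrite (synthesized in-house) oxidizes DHR to rhodamine 123; fluorescence read after 2 min at 37 °C. Compounds in DMSO at final 0.156–5 μM. A parallel set was run with 25 mM NaHCO3 to mimic physiological CO2. IC50 from inhibition curves, 5–7 concentrations in triplicate, ≥4 independent experiments.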

[4] = Antioxidant activity assessed as inhibition of H2O2 induced lucigenin oxidation at 37 degC
Procedure, shortened: (§3)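 H2O2 scavenging by chemiluminescence: H2O2-induced lucigenin oxidation, signal recorded immediately after the plate enters the reader. Compounds in DMSO at final 31.25–1000 μM, 37 °C. IC50 from % inhibition vs concentration curves (5–7 concentrations in triplicate, at least four independent experiments). Single-concentration line gives % effect at the top concentration. Quercetin as positive control.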

[5] = Antioxidant activity assessed as inhibition of singlet oxygen induced oxidation of non-fluorescent DHR to fluorescent rhodamine 123 at 37 degC measured after 30 mins by fluorimetric method; conditions: for inhibition (INH): 0.5 h
Procedure, shortened: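 Singlet oxygen generated by thermal decomposition of NDPO2 at 37 °C. DHR oxidation to rhodamine 123 read fluorimetrically after 30 min incubation. Compounds in DMSO, final 0.3125–20 μM for chromones and 0.625–80 μM for xanthones. IC50 from % inhibition curves, 5–7 concentrations in triplicate, ≥4 independent experiments.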

[6] = Antioxidant activity assessed as inhibition of peroxynitrite induced oxidation of the non-fluorescent dihydrorhodamine 123 to the fluorescent rhodamine 123 after 2 mins by fluorimetric method; conditions: for inhibition (INH): 2 min; procedure, shortened: as §2
[7] = Antioxidant activity assessed as inhibition of HOCl-induced oxidation of DHR to rhodamine 123 at 37 degC by fluorimetric method
Procedure, shortened: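 HOCl made daily by adjusting 1% NaOCl to pH 6.2 with 10% H2SO4. HOCl-induced DHR oxidation to rhodamine 123 read immediately at ex 480/em 528 nm, 37 °C. Compounds in ethanol, final 6.25–400 μM. IC50 from inhibition curves, 5–7 concentrations in triplicate, ≥4 independent experiments.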

[8] = Antioxidant activity assessed as inhibition of H2O2 induced lucigenin oxidation at 1000 uM at 37 degC; procedure, shortened: as §3
[9] = Antioxidant activity assessed as inhibition of superoxide induced reduction of NBT measured for 2 mins at 200 uM by UV-visible spectrophotometric method; procedure, shortened: as §1

Structure (SMILES) | IC50 [1] | inhibition (INH) [1] | IC50 [2] | IC50 [3] | IC50 [4] | inhibition (INH) [4] | IC50 [5] | inhibition (INH) [5] | IC50 [6] | inhibition (INH) [6] | IC50 [7] | inhibition (INH) [7] | inhibition (INH) [2] | IC50 ([2]; read-out: IC50) | inhibition (INH) [8] | inhibition (INH) [9]
O=c1cc(/C=C/C=C/c2ccc(O)c(O)c2)oc2cccc(O)c12 | 1.23 µM | Dose-dependent effect | ND(Insoluble) | 0.4 µM | 125 µM | Dose-dependent effect | 1.1 µM | Dose-dependent effect | 0.34 µM | Dose-dependent effect | 94 µM | Dose-dependent effect | – | – | – | –
O=c1cc(/C=C/C=C/c2ccc(O)c(O)c2)oc2ccccc12 | 0.82 µM | Dose-dependent effect | ND(Insoluble) | 0.34 µM | 143 µM | Dose-dependent effect | 1.3 µM | Dose-dependent effect | 0.33 µM | Dose-dependent effect | 32 µM | Dose-dependent effect | – | – | – | –
O=c1c2c(O)cccc2oc2cccc(-c3ccc(O)c(O)c3)c12 | 1.5 µM | Dose-dependent effect | – | 0.56 µM | 658 µM | Dose-dependent effect | 10 µM | Dose-dependent effect | 0.57 µM | Dose-dependent effect | 96 µM | Dose-dependent effect | Dose-dependent effect | 80 µM | – | –
O=c1c2ccccc2oc2cccc(-c3ccc(O)c(O)c3)c12 | 1.99 µM | Dose-dependent effect | – | 0.35 µM | – | – | 4.4 µM | Dose-dependent effect | 0.51 µM | Dose-dependent effect | 158 µM | Dose-dependent effect | Dose-dependent effect | 55 µM | 12% | –
O=c1cc(/C=C/C=C/c2ccc(O)c(O)c2)oc2cc(O)ccc12 | 1.42 µM | Dose-dependent effect | – | 0.3 µM | 121 µM | Dose-dependent effect | 1.6 µM | Dose-dependent effect | 0.29 µM | Dose-dependent effect | 17 µM | Dose-dependent effect | – | – | – | 36%
O=c1c2ccc(O)cc2oc2cccc(-c3ccc(O)c(O)c3)c12 | 1.08 µM | Dose-dependent effect | – | 0.66 µM | 518 µM | Dose-dependent effect | 7.3 µM | Dose-dependent effect | 0.39 µM | Dose-dependent effect | 31 µM | Dose-dependent effect | Dose-dependent effect | 61 µM | – | –
O=c1c(O)c(-c2ccc(O)c(O)c2)oc2cc(O)cc(O)c12 [QUERCETIN] | 0.77 µM | – | – | 0.68 µM | 1340 µM | – | 1.5 µM | – | 0.45 µM | – | 2.4 µM | – | – | 60 µM | – | –
